Measured values pooled from the literature.
EGFR G719C: Epidermal growth factor receptor (EGFR, Homo sapiens, UniProt P00533, G719C)
EGFR del747-752/P753S: Epidermal growth factor receptor (EGFR, Homo sapiens, UniProt P00533, del747-752/P753S)
EGFR del746-750: Epidermal growth factor receptor (EGFR, Homo sapiens, UniProt P00533, del746-750)
EGFR T790M: Epidermal growth factor receptor (EGFR, Homo sapiens, UniProt P00533, T790M)
EGFR L861Q: Epidermal growth factor receptor (EGFR, Homo sapiens, UniProt P00533, L861Q)
EGFR del752-759: Epidermal growth factor receptor (EGFR, Homo sapiens, UniProt P00533, del752-759)

| Structure (SMILES) | target | observed | technique | concentration | remaining binding [%] |
| --- | --- | --- | --- | --- | --- |
| Cc1nc(Cc2cccc(C(F)(F)F)c2)sc1-c1ccc(C(N)=O)nc1 | EGFR G719C | cell-free assay | competition with immobilised ligand | 1 µM | 94 |
| CC1CCCN1c1nccc(-c2cnn3ncccc23)n1 (centres unmarked) | Epidermal growth factor receptor (EGFR, Homo sapiens, UniProt P00533, G719S) | binding |  | 1 µM | 100 |
| CNC(=O)[C@@H]1CC[C@@H](n2c(-c3ccc4cnccc4c3)nc3ccc(C(=O)NCc4cccc(C(N)=O)c4)cc32)C1 | EGFR del747-752/P753S | binding | competition with immobilised ligand | 1 µM | 100 |
| O=C(c1ccc(Nc2ncc(Cl)c(-c3ccc(Cl)s3)n2)cc1)N1CCC(N2CCCC2)CC1 | EGFR G719C | binding | competition with immobilised ligand | 1 µM | 100 |
| CCN1CCN(Cc2ccc(C(=O)Nc3ccc(C)c(Oc4ccc5c(c4)CC(=O)N5)c3)cc2C(F)(F)F)CC1 | EGFR G719C | binding | competition with immobilised ligand | 1 µM | 100 |
| Nc1ncc2c(n1)-c1c([nH]c3ccc(C#CC4CC4)cc13)CCCC2 | EGFR del746-750 | binding | competition with immobilised ligand | 1 µM | 72 |
| CSc1cccnc1N1CCN(Cc2nc3ccccc3[nH]2)CC1 | EGFR T790M | cell-free assay | competition with immobilised ligand | 1 µM | 85 |
| c1cnn2ncc(-c3ccnc(N4CCC45COC5)n3)c2c1 | EGFR L861Q | binding |  | 1 µM | 96 |
| Cc1c(-c2ccccc2)oc2c(C(=O)OCCN3CCCCC3)cccc2c1=O | Epidermal growth factor receptor (EGFR, Homo sapiens, UniProt P00533) | cell-free assay | competition with immobilised ligand | 0.1 µM | 100 |
| CN(C)c1ncc(F)c(-c2cnn3ncccc23)n1 | EGFR del746-750 | binding |  | 1 µM | 100 |
| O=C(NCCCN1CCOCC1)c1ccc(Nc2ncc(Cl)c(-c3ccc(Cl)s3)n2)cc1 | EGFR L861Q | binding | competition with immobilised ligand | 1 µM | 100 |
| N[C@@H]1CCN(c2nccc(-c3cnn4ncccc34)n2)C1 | EGFR G719C | binding |  | 1 µM | 83 |
| CN(C)C(=O)Cn1cc(-c2nc(C3(c4ccc(-c5cnc(N)nc5)cc4)CC3)no2)cn1 | Epidermal growth factor receptor (EGFR, Homo sapiens, UniProt P00533, A750P/del747-749) | cell-free assay | competition with immobilised ligand | 1 µM | 80 |
| O=C(NCC1CCOCC1)c1n[nH]cc1NC(=O)c1c(F)cccc1F | EGFR del747-752/P753S | binding | competition with immobilised ligand | 1 µM | 100 |
| C[C@H](NC(=O)c1cnc2n1[C@](C)(Cc1ccc(C#N)cc1)C(=O)N2c1cc(Cl)c(F)c(Cl)c1)C(=O)NC1(c2ccccn2)CC1 | EGFR del752-759 | cell-free assay | competition with immobilised ligand | 1 µM | 100 |
| C[C@@H]1CCN(c2nccc(-c3cnn4ncccc34)n2)C1 | EGFR del752-759 | binding |  | 1 µM | 88 |
| CNCc1ccccc1-c1csc([C@@H](C)Nc2nc(C)nc3cc(OC)c(OC)cc23)c1 | EGFR del752-759 | cell-free assay | competition with immobilised ligand | 1 µM | 63 |
| O=C(NC1CCC1)c1ccc2nc(-c3cccc(NS(=O)(=O)NCCN4CCCCC4)c3)cn2c1 | EGFR del747-752/P753S | cell-free assay | competition with immobilised ligand | 10 µM | 100 |
| O=C(NCCCN1CCOCC1)c1ccc(Nc2nccc(-c3cc4ccccc4s3)n2)cc1 | EGFR T790M | binding | competition with immobilised ligand | 1 µM | 90 |
| O=C1NC(c2ccccn2)Sc2ccccc21 (centres unmarked) | Epidermal growth factor receptor (EGFR, Homo sapiens, UniProt P00533, del747-750/T751S) | cell-free assay | competition with immobilised ligand | 1 µM | 68 |
| Cc1cnn2ncc(-c3ccnc(N(C)C)n3)c2c1 | EGFR G719C | binding |  | 1 µM | 100 |
| CNC(=O)c1ccc(Nc2ncc(C(F)(F)F)c(NCc3nccnc3N(C)S(C)(=O)=O)n2)cc1 | EGFR L861Q | cell-free assay | competition with immobilised ligand | 0.1 µM | 100 |
| COc1cnc(Nc2cccc(S(N)(=O)=O)c2)nc1N1CCN(c2ccccc2)CC1 | Epidermal growth factor receptor (EGFR, Homo sapiens, UniProt P00533, L858R) | binding | competition with immobilised ligand | 1 µM | 89 |
